Test results: ChEMBL document CHEMBL1800048, “Gambogic acid, a natural product inhibitor of Hsp90” (J Nat Prod, 2011)
Calls of active or inactive are those of the source. The rule behind the calls is not given here.

What was measured:
[1] = molecular target: T1, Hsp90 co-chaperone Cdc37 (Homo sapiens) (UniProt Q16543); assay: Inhibition of Cdc37 interaction with heme-regulated [35S]His-tagged eIF2alpha K199R mutant kinase in reticulocyte lysate assessed as coadsorbed Cdc37 at 80 uM after 40 mins by SDS-PAGE and Western blot analysis
T1 sequence (whole entry): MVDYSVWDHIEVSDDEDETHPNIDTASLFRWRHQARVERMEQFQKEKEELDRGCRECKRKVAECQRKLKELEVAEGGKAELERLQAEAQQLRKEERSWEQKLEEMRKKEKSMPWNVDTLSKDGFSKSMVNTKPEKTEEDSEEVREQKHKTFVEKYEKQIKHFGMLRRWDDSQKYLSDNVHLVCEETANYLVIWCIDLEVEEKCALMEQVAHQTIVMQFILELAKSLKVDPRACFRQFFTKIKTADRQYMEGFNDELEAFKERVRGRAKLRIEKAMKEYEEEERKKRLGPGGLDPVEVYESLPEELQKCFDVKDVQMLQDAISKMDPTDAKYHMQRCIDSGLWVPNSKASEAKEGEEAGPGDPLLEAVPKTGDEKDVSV
Method in brief: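 His-tagged kinase-dead HRI K199R made by TnT in reticulocyte lysate with [35S]methionine. After 10 min of synthesis, compound or DMSO (4% v/v) added, then 40 min more. Immunoadsorbed with anti-His-tag antibody on anti-mouse-IgG agarose. Washed four times in 10 mM PIPES pH 7.2, 100 mM NaCl. Co-adsorbed Hsp90, Hsp70 and Cdc37 read by SDS-PAGE and Western blot; plasmid-free lysate as nonspecific control.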

[2] = Inhibition of Hsp90-mediated [35S]His-tagged HRI maturation in heme-deficient reticulocyte lysate at 80 uM after 45 mins by SDS-PAGE and autoradiography
Method in brief: (§1)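 Wild-type [35S]His-tagged HRI made by coupled transcription-translation in reticulocyte lysate with [35S]methionine. Compound or DMSO (4% v/v) added after 20 min, then 10 min more. Sample diluted into 7 volumes of heme-deficient lysate (hemin 20 µM as reference) holding the same compound level, 45 min. HRI pulled down on NTA-Ni resin, 1 h on ice. SDS-PAGE and autoradiography; mobility shift and band densitometry as % of minus-heme control.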

[3] = Effect on [35S]His-tagged HRI stability in heme-deficient reticulocyte lysate assessed as loss of [35S]His-tagged HRI at 80 uM after 45 mins by SDS-PAGE and autoradiography; method in brief: as §1
[4] = Inhibition of Hsp90-mediated [35S]His-tagged HRI maturation in heme-deficient reticulocyte lysate at 4 mM after 45 mins by SDS-PAGE and autoradiography; method in brief: as §1
[5] = Effect on [35S]His-tagged HRI stability in heme-deficient reticulocyte lysate assessed as loss of [35S]His-tagged HRI at 4 mM after 45 mins by SDS-PAGE and autoradiography; method in brief: as §1
[6] = Inhibition of Hsp90-mediated [35S]His-tagged HRI maturation in heme-deficient reticulocyte lysate at 400 uM after 45 mins by SDS-PAGE and autoradiography
Method in brief: (§2)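 [35S]His-tagged wild-type HRI was made by transcription-translation in reticulocyte lysate. Compound or 4% v/v DMSO was added at 20 min, followed by 10 min more. Samples were diluted into 7 volumes of heme-deficient lysate holding the same compound concentration; hemin-supplemented (20 µM) lysate was the reference. After 45 min, HRI was captured on Ni-NTA on ice for 1 h. Maturation was scored by mobility shift on SDS-PAGE and autoradiography.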

[7] = Effect on [35S]His-tagged HRI stability in heme-deficient reticulocyte lysate assessed as loss of [35S]His-tagged HRI at 400 uM after 45 mins by SDS-PAGE and autoradiography
[8] = molecular target: T1, Hsp90 co-chaperone Cdc37 (Homo sapiens); details: 100 uM
[9] = Inhibition of Hsp90-mediated [35S]His-tagged HRI maturation in heme-deficient reticulocyte lysate at 100 uM after 45 mins by SDS-PAGE and autoradiography; method in brief: as §2
[10] = Effect on [35S]His-tagged HRI stability in heme-deficient reticulocyte lysate assessed as loss of [35S]His-tagged HRI at 100 uM after 45 mins by SDS-PAGE and autoradiography
[11] = Inhibition of Hsp90-dependent refolding of luciferase in reticulocyte lysate by microplate reader
[12] = molecular target: T2, Heat shock protein HSP90 (Homo sapiens, UniProt P07900+P08238); assay: Inhibition of Hsp90 in human SKBR3 cells assessed as induction of Hsp90 expression after 36 hrs by Western blot analysis; assay type: cell-based; details: SK-BR-3
Method in brief: (§3)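 Cells (1×10^6 per dish) were attached overnight, then exposed to the compound for 36 h. […] Extracts (10 µg protein) were Western blotted for Her2, Akt, Raf-1, Hsp90 and Hsp70, with actin as loading control.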

[13] = molecular target: T2, Heat shock protein HSP90; assay: Inhibition of Hsp90 in human MCF7 cells assessed as Raf degradation after 36 hrs by Western blot analysis; assay type: cell-based; method in brief: as §3
[14] = molecular target: T2, Heat shock protein HSP90; assay: Inhibition of Hsp90 in human SKBR3 cells assessed as Raf degradation after 36 hrs by Western blot analysis; assay type: cell-based; details: SK-BR-3; method in brief: as §3
[15] = molecular target: T2, Heat shock protein HSP90; assay: Inhibition of Hsp90 in human MCF7 cells assessed as induction of Hsp70 expression after 36 hrs by Western blot analysis; assay type: cell-based; method in brief: as §3
[16] = molecular target: T2, Heat shock protein HSP90; assay: Inhibition of Hsp90 in human SKBR3 cells assessed as induction of Hsp70 expression after 36 hrs by Western blot analysis; assay type: cell-based; details: SK-BR-3; method in brief: as §3
[17] = molecular target: T2, Heat shock protein HSP90; assay: Inhibition of Hsp90 in human MCF7 cells assessed as Akt degradation after 36 hrs by Western blot analysis; assay type: cell-based; method in brief: as §3
[18] = molecular target: T2, Heat shock protein HSP90; assay: Inhibition of Hsp90 in human SKBR3 cells assessed as Akt degradation after 36 hrs by Western blot analysis; assay type: cell-based; details: SK-BR-3; method in brief: as §3
[19] = molecular target: T1, Hsp90 co-chaperone Cdc37 (Homo sapiens); details: 50 uM
[20] = Inhibition of Hsp90-mediated [35S]His-tagged HRI maturation in heme-deficient reticulocyte lysate at 50 uM after 45 mins by SDS-PAGE and autoradiography; method in brief: as §2
[21] = Effect on [35S]His-tagged HRI stability in heme-deficient reticulocyte lysate assessed as loss of [35S]His-tagged HRI at 50 uM after 45 mins by SDS-PAGE and autoradiography
[22] = molecular target: T2, Heat shock protein HSP90; assay: Binding affinity to human full length Hsp90 expressed in insect Sf9 cells by SPR analysis
Method in brief: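 Full-length human Hsp90β from baculovirus-infected Sf9 cells was amine-coupled by EDC/NHS to a carboxyl SPR chip (about 2000 RU). Compound at 1.0–50 µM was injected in 10 mM PIPES pH 7.4, 300 mM NaCl, 2% DMSO at 15 µL/min, 25 °C. Measured in triplicate; ka, kd and KD were derived from curve fits.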

[23] = molecular target: T2, Heat shock protein HSP90; assay: Binding affinity to human Hsp90 C-terminal domain (531 to 732) expressed in Escherichia coli DE-3cstar cells by SPR analysis
Method in brief: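 Hsp90 N-terminal (aa 1–241) or C-terminal (aa 531–732) domain was expressed in E. coli, Ni-NTA purified, His-tag TEV-cleaved, then gel-filtered and biotinylated for SPR. Analyte was injected in 10 mM PIPES pH 7.4, 300 mM NaCl, 2% DMSO at 15 µL/min, 25 °C. […] Triplicates; ka, kd and KD were derived from fits.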

[24] = tested on: HeLa; assay: Antiproliferative activity against human HeLa cells assessed as inhibition of cell growth after 72 hrs by cell titer 96 assay; assay type: functional
Method in brief: (§4)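 Cells seeded at 2000/well and left to attach overnight. HeLa was grown in MEM with non-essential amino acids, 2 mM glutamine and 10% FBS. SkBr3 was grown in DMEM/F12 (1:1) with penicillin/streptomycin and 10% FBS. Varying compound concentrations or 1% DMSO vehicle were added for 72 h at 37 °C. Tetrazolium reagent was added for 1 h, then A490 read; viability expressed as % of DMSO wells.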

[25] = tested on: SK-BR-3; assay: Antiproliferative activity against human SKBR3 cells assessed as inhibition of cell growth after 72 hrs by cell titer 96 assay; assay type: functional; details: SK-BR-3, 72 h; method in brief: as §4
[26] = molecular target: T2, Heat shock protein HSP90; assay: Inhibition of Hsp90 in human HeLa cells assessed as Her2 degradation at 0.01 to 20 uM after 36 hrs by Western blot analysis; assay type: cell-based; method in brief: as §3
[27] = molecular target: T2, Heat shock protein HSP90; assay: Inhibition of Hsp90 in human MCF7 cells assessed as Her2 degradation after 36 hrs by Western blot analysis; assay type: cell-based; method in brief: as §3
[28] = molecular target: T2, Heat shock protein HSP90; assay: Inhibition of Hsp90 in human HeLa cells assessed as Raf degradation at 0.01 to 20 uM after 36 hrs by Western blot analysis; assay type: cell-based; method in brief: as §3
[29] = molecular target: T2, Heat shock protein HSP90; assay: Inhibition of Hsp90 in human SKBR3 cells assessed as Her2 degradation after 36 hrs by Western blot analysis; assay type: cell-based; details: SK-BR-3
Method in brief: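 SkBr3 cells (1×10^6 per dish) were attached overnight, then exposed to the compound for 36 h. […] Her2 was Western blotted from 1 µg extract protein, with actin as loading control.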

[30] = molecular target: T2, Heat shock protein HSP90; assay: Inhibition of Hsp90 in human HeLa cells assessed as Akt degradation at 0.01 to 20 uM by Western blot analysis; assay type: cell-based; method in brief: as §3
[31] = molecular target: T2, Heat shock protein HSP90; assay: Inhibition of Hsp90 in human MCF7 cells assessed as induction of Hsp90 expression after 36 hrs by Western blot analysis; assay type: cell-based; method in brief: as §3
[32] = molecular target: T2, Heat shock protein HSP90; assay: Binding affinity to human Hsp90 N-terminal domain (1 to 241) expressed in Escherichia coli DE-3 Star cells by SPR analysis
[33] = molecular target: T2, Heat shock protein HSP90; assay: Binding affinity to human Hsp90 N-terminal domain (1 to 241) expressed in Escherichia coli DE-3 Star cells by SPR analysis in presence of 20 uM geldanamycin
[34] = molecular target: Hsp90 co-chaperone Cdc37 (Homo sapiens) (UniProt Q16543); details: 20 mM
[35] = Inhibition of Hsp90-mediated [35S]His-tagged HRI maturation in heme-deficient reticulocyte lysate at 20 mM after 45 mins by SDS-PAGE and autoradiography; method in brief: as §1
[36] = Effect on [35S]His-tagged HRI stability in heme-deficient reticulocyte lysate assessed as loss of [35S]His-tagged HRI at 20 mM after 45 mins by SDS-PAGE and autoradiography; method in brief: as §1

COC1=C2C[C@@H](C)C[C@H](OC)[C@H](O)[C@@H](C)/C=C(\C)[C@H](OC(N)=O)[C@@H](OC)/C=C\C=C(/C)C(=O)NC(=CC1=O)C2=O
Activity [1]: Active | inhibition [2]: Active | Activity [3]: 0%

CO[C@@H]1[C@@H](OC(N)=O)[C@@H](O)[C@H](Oc2ccc3c(O)c(NC(=O)c4ccc(O)c(CC=C(C)C)c4)c(=O)oc3c2C)OC1(C)C
inhibition [4]: Active | Activity [5]: 90%

CO[C@H]1[C@H](OC(=O)c2ccc(C)[nH]2)[C@H](O)[C@@H](Oc2ccc3c(O)c(NC(=O)c4c[nH]c(C(=O)Nc5c(O)c6ccc(O[C@H]7OC(C)(C)[C@@H](OC)[C@H](OC(=O)c8ccc(C)[nH]8)[C@@H]7O)c(C)c6oc5=O)c4C)c(=O)oc3c2C)OC1(C)C
inhibition [6]: Active | Activity [7]: 80%

CC1=C(O)C(=O)C=C2C1=CC=C1[C@@]2(C)CC[C@@]2(C)[C@@H]3C[C@](C)(C(=O)O)CC[C@]3(C)CC[C@]12C [CELASTROL]
Activity [8]: inactive | inhibition [9]: Active | Activity [10]: 40% | IC50 [11]: 20 µM

CC(C)=CCC[C@]1(C)C=Cc2c(O)c3c(c(CC=C(C)C)c2O1)O[C@]12C(=C[C@@H]4C[C@H]1C(C)(C)O[C@@]2(C/C=C(/C)C(=O)O)C4=O)C3=O [GAMBOGIC ACID]
inhibition [12]: Dose-dependent effect | inhibition [13]: Dose-dependent effect | inhibition [14]: Dose-dependent effect | inhibition [15]: Dose-dependent effect | inhibition [16]: Dose-dependent effect | inhibition [17]: Dose-dependent effect | inhibition [18]: Dose-dependent effect | Activity [19]: inactive | inhibition [20]: inactive | Activity [21]: 10% | Kd [22]: 9.8 µM | Activity [23]: inactive | IC50 [11]: 2 µM | GI50 [24]: 1.5 µM | GI50 [25]: 0.8 µM | inhibition [26]: Active | inhibition [27]: Dose-dependent effect | inhibition [28]: Active | inhibition [29]: Dose-dependent effect | inhibition [30]: Active | inhibition [31]: Dose-dependent effect | Kd [32]: 7.6 µM | Kd [33]: 7 µM

SODIUM MOLYBDATE
Activity [34]: Active | inhibition [35]: Active | Activity [36]: 10%
